Measured values: ChEMBL document CHEMBL3785023, “Development and Pharmacological Characterization of Selective Blockers of 2-Arachidonoyl Glycerol Degradation with Efficacy in Rodent Models of Multiple Sclerosis and Pain” (J Med Chem, 2016)
The source made the active and inactive calls. The rule behind the calls is not given here.

Legend:
[1] = system: Heart; assay: Cardiotoxicity in Langendorff-perfused Sprague-Dawley rat heart assessed as time duration of cardiac cycle length at 0.01 uM by ECG analysis (reference value: 238.38 +/- 9.23 milliseconds); assay type: toxicity, tissue-based
[2] = system: Heart; assay: Cardiotoxicity in Langendorff-perfused Sprague-Dawley rat heart assessed as atrioventricular conduction time at 0.001 uM by ECG analysis (reference value: 45.62 +/- 4.49 milliseconds); assay type: toxicity, tissue-based
[3] = system: Heart; assay: Cardiotoxicity in Langendorff-perfused Sprague-Dawley rat heart assessed as atrioventricular conduction time at 0.1 uM by ECG analysis (reference value: 45.62 +/- 4.49 milliseconds); assay type: toxicity, tissue-based
[4] = system: Heart; assay: Cardiotoxicity in Langendorff-perfused Sprague-Dawley rat heart assessed as atrioventricular conduction time at 1 uM by ECG analysis (reference value: 45.62 +/- 4.49 milliseconds); assay type: toxicity, tissue-based
[5] = system: Heart; assay: Cardiotoxicity in Langendorff-perfused Sprague-Dawley rat heart assessed as intraventricular conduction time at 0.1 uM by ECG analysis (reference value: 14.26 +/- 0.71 milliseconds); assay type: toxicity, tissue-based, Cardiac ventricle
[6] = system: Heart; assay: Cardiotoxicity in Langendorff-perfused Sprague-Dawley rat heart assessed as intraventricular conduction time at 1 uM by ECG analysis (reference value: 14.26 +/- 0.71 milliseconds); assay type: toxicity, tissue-based, Cardiac ventricle
[7] = system: Heart; assay: Cardiotoxicity in Langendorff-perfused Sprague-Dawley rat heart assessed as time duration of action potential at 0.01 uM by ECG analysis (reference value: 75.65 +/- 0.87 milliseconds); assay type: toxicity, tissue-based
[8] = biological target: T1, Fatty-acid amide hydrolase 1 (Homo sapiens, UniProt O00519); assay: Inhibition of recombinant C-terminal His-tagged human FAAH expressed in sf21 cells using N-arachidonoyl-[14C]-ethanolamine as substrate assessed as reduction in [14C]ethanolamine production incubated for 30 mins by scintillation counting method
T1 sequence (O00519 whole entry): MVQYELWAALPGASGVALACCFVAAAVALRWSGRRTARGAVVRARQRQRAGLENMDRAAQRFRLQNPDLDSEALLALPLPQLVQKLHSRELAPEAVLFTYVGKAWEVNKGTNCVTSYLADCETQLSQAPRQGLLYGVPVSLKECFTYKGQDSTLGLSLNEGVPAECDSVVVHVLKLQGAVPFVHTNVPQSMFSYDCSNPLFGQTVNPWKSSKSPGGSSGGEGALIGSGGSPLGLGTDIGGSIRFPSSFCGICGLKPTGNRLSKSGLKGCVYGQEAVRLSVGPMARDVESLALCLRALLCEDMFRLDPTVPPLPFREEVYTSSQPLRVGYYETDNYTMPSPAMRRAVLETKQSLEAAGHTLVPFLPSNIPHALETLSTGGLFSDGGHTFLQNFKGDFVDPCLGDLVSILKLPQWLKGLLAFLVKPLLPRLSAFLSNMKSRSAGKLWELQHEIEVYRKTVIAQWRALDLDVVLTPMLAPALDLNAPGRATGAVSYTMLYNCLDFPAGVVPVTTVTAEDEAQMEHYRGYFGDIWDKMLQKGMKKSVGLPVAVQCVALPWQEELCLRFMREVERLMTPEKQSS
Outline: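 Human recombinant FAAH (2 µg/sample) incubated in 50 mM Tris-HCl, pH 9.5, 37 °C, 30 min with N-arachidonoyl-[14C]-ethanolamine diluted with unlabelled AEA. [14C]-ethanolamine released was quantified by scintillation counting of the aqueous phase after extraction with 2 volumes CHCl3/MeOH 1:1. Values are means of three experiments.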

[9] = system: Salmonella typhimurium; assay: Mutagenicity in Salmonella typhimurium TA98 assessed as increase in number of colonies at 1 uM by Ames test; assay type: toxicity, organism-based; conditions: salmonella enterica subsp. enterica serovar typhimurium
[10] = system: Mus musculus; assay: Reduction of disease index score in myelin oligodendrocyte glycoprotein (35 to 55)-induced C57BL/6J mouse experimental autoimmune encephalomyelitis model of multiple sclerosis at 3 mg/kg, ip administered post CB1 antagonist/inverse agonist AM251 addition dosed on day 6 postimmunization up to 21 day postimmunization measured from day 12 postimmunization; assay type: functional, organism-based
Outline: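 Female C57BL/6J mice immunized with MOG35-55 were randomly assigned to groups. They received 3 mg/kg i.p. daily from 6 days post-immunization up to 21±1 d.p.i. AM251 or AM630, 1 mg/kg i.p., was given 10 min before each dose for 14 days. Clinical score was recorded daily and as cumulative score, reported as mean ± SEM. Group sizes were 4–9 mice.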

[11] = system: Mus musculus; assay: Inhibition of demyelination in experimental autoimmune encephalomyelitis C57BL/6J mouse spinal cord at 3 mg/kg, ip by luxol fast blue staining based microscopic analysis; assay type: functional, organism-based
Outline: (§1)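 EAE induced in female C57BL/6J mice with MOG35-55, then 3 mg/kg i.p. daily. AM251 or AM630 (1 mg/kg), where used, given 10 min before each dose. Spinal cord white matter stained with Luxol Fast Blue and demyelinated areas assessed by microscopy.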

[12] = system: Mus musculus; assay: Inhibition of demyelination in experimental autoimmune encephalomyelitis C57BL/6J mouse spinal cord at 3 mg/kg, ip administered post CB1 antagonist/inverse agonist AM251 addition by luxol fast blue staining based microscopic analysis; assay type: functional, organism-based; outline: as §1
[13] = system: Mus musculus; assay: Reduction of IBA1 positive cells in white matter anterior fasciculus of experimental autoimmune encephalomyelitis C57BL/6J mouse spinal cord at 3 mg/kg, ip by immunofluorescence assay; assay type: functional, organism-based
Outline: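 Female C57BL/6J mice immunized with MOG35-55 received 3 mg/kg i.p. daily. Spinal cord white matter (anterior fasciculus) was stained for Iba1, with DAPI nuclear counterstain. Iba1-positive cells were counted per optic field. One-way ANOVA with Bonferroni test.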

[14] = system: Mus musculus; assay: Antinociceptive activity in CD-1 mouse assessed as inhibition of formalin-induced pain response at 0.1 to 0.3 mg/kg, ip dosed 10 mins before formalin injection measured during early phase; assay type: functional, organism-based
Outline: (§2)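 Male CD-1 mice, n = 6 per group, injected with formalin (1.25% in saline, 30 μL) into the dorsal hind paw. Inhibitor (0.1 or 0.3 mg/kg i.p. in 0.5% DMSO/saline) given 10 min before formalin. Where used, AM251 or AM630 (1 mg/kg i.p.) given 10 min before the inhibitor. Time spent lifting, licking, shaking or flinching the injected paw recorded every 5 min over 60 min.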

[15] = system: Mus musculus; assay: Antinociceptive activity in CD-1 mouse assessed as inhibition of formalin-induced early phase pain response at 0.1 to 0.3 mg/kg, ip dosed 10 mins before formalin injection measured every 5 mins for 60 mins in presence of CB2 antagonist/inverse agonist AM630; assay type: functional, organism-based; outline: as §2
[16] = system: Mus musculus; assay: Antinociceptive activity in CD-1 mouse assessed as inhibition of formalin-induced late phase pain response at 0.1 to 0.3 mg/kg, ip dosed 10 mins before formalin injection measured every 5 mins for 60 mins in presence of CB1 antagonist/inverse agonist AM251; assay type: functional, organism-based; outline: as §2
[17] = system: Mus musculus; assay: Antinociceptive activity in CD-1 mouse assessed as inhibition of formalin-induced late phase pain response at 0.1 to 0.3 mg/kg, ip dosed 10 mins before formalin injection measured every 5 mins for 60 mins in presence of CB2 antagonist/inverse agonist AM630; assay type: functional, organism-based; outline: as §2

Molecule `O=C1[C@H](c2ccc(F)cc2)[C@@H](c2ccc3c(c2)OCO3)N1C1CCN(C(=O)n2cncn2)CC1` (racemic) [listing 1 of 2 here] has a Time [1] of 236.8 ms, a Time [2] of 46.03 ms and a Time [3] of 46.18 ms. For the same molecule, the Time [4] was 46.67 ms, the Time [5] was 13.75 ms and the Time [6] was 13.75 ms. For the same molecule, the Time [7] was 76.17 ms, the IC50 [8] was 2880 nM and the Activity [9] was “Non-toxic”.
In the case of `O=C1[C@H](c2ccc(F)cc2)[C@@H](c2ccc3c(c2)OCO3)N1C1CCN(C(=O)n2cncn2)CC1` (racemic) [listing 2 of 2 here], the Activity [10] is reported as “inactive”, the inhibition [11] is reported as “Active” and the inhibition [12] is reported as “inactive”. The Activity [13] was “Active”, the inhibition [14] was “Active” and the inhibition [15] was “inactive”. For the same molecule, the inhibition [16] was “inactive” and the inhibition [17] was “inactive”.
